Redox H2O2 prof – compounds producing H2O2 with reducing agent – biochemical, NIH compound library profiling, artefact control for MLSCN library redox annotation, primary screen; activation, % at 10 µM; 200,000 tested, 0.03% active; AID 878; DTT-dependent redox cycling H2O2, phenol red/HRP absorbance; 100% = 100 µM peroxide control, 0% = buffer;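 active = activation of at least 50% relative to the plate's high and low controls in the primary single-dose screen; inactive = activation below 50%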;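 note: compound incubated with DTT at 0.8 mM final as the reducing agent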
L major viab – inhibitors of Leishmania major promastigote growth | Leishmania major promastigotes, resazurin fluorescence viability | inhibition, % at 10 µM | 200,000 tested, 9% active | AID 1063;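 note: promastigotes grown with compound for 44 hours at 28 °C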
G6PDH CS – L. mesenteroides G6PDH inhibition counter-screen; Purified L. mesenteroides G6PDH, diaphorase/resazurin coupled fluorescence, 45 min; inhibition, % at 5 µM; 200,000 tested, 0.12% active
PfGluPho inh – PfG6PD (Plasmodium falciparum) enzyme inhibition; PfGluPho enzyme, NADPH resazurin-diaphorase fluorescence; inhibition, % at 20 µM; 350,000 tested, 0.78% active; AID 504690;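 active = inhibition reaching at least a set limit at 20 µM in the primary screen, cut at about 59% in these data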;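 note: 0% = DMSO wells with substrate and 100% = DMSO wells lacking glucose-6-phosphate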
Diaphorase act – counter-screen for diaphorase-based assays: diaphorase activators and chemical reducers. Diaphorase/resazurin coupled assay, resorufin fluorescence, 16 min; stronger effect = higher value; 1 = vehicle wells, 0 = NADH-free wells. activation factor at 20 µM. AID 1229. 190,000 tested, 0.005% active;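 active = diaphorase activity raised at least twofold by the compound at 20 µM; inactive = activation factor below 2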
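Assay system: Purified diaphorase enzyme from Clostridium kluyveri | Amount: Enzyme 0.07 U/mL final | Dosing: Compound 20 µM once, DMSO 1% | Timing: 16 min reaction at room temperature | Detection: Fluorescence, excitation 544 nm and emission 590 nm | Evaluation: Higher resorufin formation from activation or reduction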
Diaph inh CS – diaphorase inhibition or chemical oxidation counter-screen. diaphorase resazurin-to-resorufin fluorescence, NADH, 16 min; bacterial (C. kluyveri) enzyme, not human. AID 1217. 190,000 tested, 0.69% active. inhibition, % at 20 µM;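 active = primary screen inhibition at 20 µM above a set limit, cut at about 50% in these data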;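 note: plate controls were DMSO with full reaction for no effect and wells lacking NADH for full effect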
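material = Clostridium kluyveri diaphorase enzyme | amount = 0.14 U/mL diaphorase, enzyme working solution | schedule = incubation 16 min, room temperature | detection = fluorescence of resorufin formed from resazurin, Ex 544/Em 590 nm | benchmarks = positive control minus NADH, DMSO neutral control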
Lmaj promast 1uM – inhibitors of Leishmania major promastigote growth, repeat at 1 uM. shares compounds with L major viab. L. major promastigote growth, resazurin fluorescence, 48 h. inhibition, % at 1 µM. 1,100 tested, 13% active. AID 1258;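 active = inhibition above about 50% in both repeat tests, limit read from the data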
PfG6PD confirm – PfG6PD inhibition, single-dose confirmed | shares compounds with PfGluPho inh | recombinant PfGluPho, NADPH-diaphorase-resazurin fluorescence | inhibition, % at 20 µM | 2,400 tested, 34% active | AID 504753;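 active = inhibition of at least 50% at 20 µM in any single replicate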;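 note: 0% = DMSO with substrate and 100% = DMSO lacking glucose-6-phosphate substrate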
Diaph ctr 10uM – counter-screen for P. falciparum G6PD inhibitors: diaphorase inhibitors, oxidizers. shares compounds with PfGluPho inh. AID 504862. diaphorase-coupled resazurin reduction, fluorescence, NADPH 10 uM. 820 tested, 39% active. inhibition, % at 20 µM;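 active = average inhibition reaching 50% or more with the compound at 20 µM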;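 note: resorufin red fluorescence formed as diaphorase reduces resazurin using NADPH; 0% = DMSO with enzyme and 100% = DMSO without enzyme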
Diaphorase 30uM – counter-screen for P. falciparum G6PD inhibitors: diaphorase inhibitors, oxidizers. AID 504863. inhibition, % at 20 µM. 820 tested, 29% active. Diaphorase/resazurin coupled assay, resorufin fluorescence, 30 uM NADPH. shares compounds with PfGluPho inh;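 active = inhibition averaging 50% or more, tested at 20 µM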;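 note: 0% = DMSO with enzyme and 100% = DMSO wells lacking diaphorase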
* hit, by the source's call. The entries come from a sample that favours hits as a whole. Cut-off read from the data, not from the text of the source, unless noted: active = inhibition above about 50%; inactive = the rest.

Screening Cn1cc(CN2CCCC(C(=O)Nc3ccc(-c4cccc(F)c4)cc3)C2)cn1 (stereo not given) returned PfGluPho inh 6.
Screening O=c1c2ccccc2sn1-c1ccccc1 returned Redox H2O2 prof 0, L major viab 100*, G6PDH CS -2, PfGluPho inh 112*, Diaphorase act 0.9, Diaph inh CS 9, Lmaj promast 1uM -5, PfG6PD confirm 114*, Diaph ctr 10uM -4 and Diaphorase 30uM -16.
`c1ccc(COn2nnc3ccccc32)c(COn2nnc3ccccc32)c1` gave Redox H2O2 prof 2, L major viab 87*, G6PDH CS -8, PfGluPho inh 50, Diaphorase act 0.8, Diaph inh CS 19, Lmaj promast 1uM -9 and PfG6PD confirm 14.
CN1c2cccc3cccc(c23)N(C)C1(C)C was read as Redox H2O2 prof 2, L major viab 99*, G6PDH CS 8, PfGluPho inh 71*, Diaphorase act 0.5, Diaph inh CS 52*, Lmaj promast 1uM -16 and PfG6PD confirm 39.
`COc1ccc(-c2nn(-c3ccccc3C)cc2CNCCc2cnc[nH]2)cc1F` gave Redox H2O2 prof 0, L major viab 96*, G6PDH CS 4, PfGluPho inh 13, Diaphorase act 1.3, Diaph inh CS -33 and Lmaj promast 1uM -20.
COc1cccc(NC(=O)COC(=O)C2CC(=O)N(c3ccc(C)cc3)C2)c1 (stereo not given) was read as PfGluPho inh -4.
`Cc1ccccc1-n1sc2cc(F)ccc2c1=O` gave Redox H2O2 prof 0, L major viab 80*, G6PDH CS 6, PfGluPho inh 114*, Diaphorase act 0.9, Diaph inh CS 10, Lmaj promast 1uM -21, PfG6PD confirm 114*, Diaph ctr 10uM -12 and Diaphorase 30uM -25.
Screening Cc1ccc(/C(N)=N/OC(=O)CSc2ccccc2)cc1 returned Redox H2O2 prof 0, L major viab -7, G6PDH CS 6, PfGluPho inh 13, Diaphorase act 1 and Diaph inh CS 0.
For COc1cccc(C(=O)N2CCN(Cc3ccccc3[N+](=O)[O-])CC2)c1 the results were Redox H2O2 prof 0, L major viab -6, G6PDH CS 10, PfGluPho inh -11, Diaphorase act 0.9 and Diaph inh CS 13.
For N#Cc1cccc(C#N)c1Oc1ccc(N)cc1 the results were PfGluPho inh 0.
Screening O=c1ccsn1Cc1ccccc1 returned Redox H2O2 prof 3, L major viab 101*, G6PDH CS 4, PfGluPho inh 94*, Diaphorase act 0.8, Diaph inh CS 16, Lmaj promast 1uM 32, PfG6PD confirm 75*, Diaph ctr 10uM -4 and Diaphorase 30uM -5.
`CC(C)Oc1ccc(C(=O)Nc2nc3ccccc3[nH]2)cc1` gave PfGluPho inh 4.
For CN(C)S(=O)(=O)c1cccc(-n2sc3ccccc3c2=O)c1 the results were Redox H2O2 prof -2, L major viab 55*, G6PDH CS 8, PfGluPho inh 115*, Diaphorase act 0.8, Diaph inh CS 23, Lmaj promast 1uM -4, PfG6PD confirm 111*, Diaph ctr 10uM -25 and Diaphorase 30uM -24.
O=C(NNC(=O)c1ccncc1)Nc1ccc(N=Nc2ccccc2)cc1 was read as PfGluPho inh -17.
For C#Cc1ccc([C@@H]2C=C(C(=O)N3CCOCC3)O[C@H](OCC)[C@H]2CCCO)cc1 the results were Redox H2O2 prof 0, L major viab 1, G6PDH CS 15, PfGluPho inh 0, Diaphorase act 0.8 and Diaph inh CS 16.
`CC(OC(=O)C1=COCCO1)C(=O)Nc1ncc(Cl)cc1Cl` (stereo not given) gave PfGluPho inh 17.
`c1ccc(-c2nc3cc4ccccc4cc3[nH]2)nc1` gave Redox H2O2 prof 3, L major viab 100*, G6PDH CS -38, PfGluPho inh 89*, Diaphorase act 0.9, Diaph inh CS 5, Lmaj promast 1uM -5 and PfG6PD confirm 37.
`CC1(C)CN(c2ccccc2)N(C(=O)c2ccc(C#N)cc2)C1=O` gave Redox H2O2 prof 0, L major viab 54*, G6PDH CS 4, PfGluPho inh 95*, Diaphorase act 1, Diaph inh CS 0, Lmaj promast 1uM -16, PfG6PD confirm 68*, Diaph ctr 10uM 1 and Diaphorase 30uM 1.
Screening Cc1ccc(S(=O)(=O)N2CCOCC2)cc1C(=O)Nc1nc(-c2cccnc2)cs1 returned Redox H2O2 prof 1, L major viab 0, G6PDH CS -15, PfGluPho inh 6, Diaphorase act 0.9 and Diaph inh CS 14.
For COc1ccc(NC(=O)Nc2cccc([N+](=O)[O-])c2)cc1Cl the results were Redox H2O2 prof 0, L major viab 98*, G6PDH CS -29, PfGluPho inh 61*, Diaphorase act 1, Diaph inh CS 4, Lmaj promast 1uM -3 and PfG6PD confirm 10.
COc1ccccc1N1CCN(C2CCCN(C(=O)CCC(C)=O)C2)CC1 (stereo not given) was read as PfGluPho inh 13.
For c1cncc(-c2nnc(-c3cccnc3)nn2)c1 the results were Redox H2O2 prof 3, L major viab 97*, G6PDH CS 32, PfGluPho inh 77*, Diaphorase act 1, Diaph inh CS 3, Lmaj promast 1uM -22 and PfG6PD confirm 31.
Screening CCN1C(=O)c2cccc3c(S(=O)(=O)NCc4ccccc4)ccc1c23 returned PfGluPho inh 19.
C[C@H](CO)N1C[C@H](C)[C@H](CN(C)Cc2cccc(C(F)(F)F)c2)OCc2ccccc2-c2c(n(C)c3ccccc23)C1=O was read as PfGluPho inh 5.
Screening O=c1c(C=NCCN2CCNCC2)c(-c2ccccc2)[nH]n1-c1ccc([N+](=O)[O-])cc1 returned Redox H2O2 prof -1, L major viab 101*, G6PDH CS 15, Diaphorase act 0.9, Diaph inh CS 11 and Lmaj promast 1uM 28.
For Cc1nn(-c2ccccn2)c2c1C(=O)C(Br)CC2 (stereo not given) the results were Redox H2O2 prof 0, L major viab 100*, G6PDH CS 33, PfGluPho inh 90*, Diaphorase act 0.2, Diaph inh CS 82*, Lmaj promast 1uM 85* and PfG6PD confirm -1.

Assay outcomes deposited in PubChem by several laboratories.
